Experimental data from ChEMBL document CHEMBL3872228, “A new scaffold of topoisomerase I inhibitors: Design, synthesis and biological evaluation” (2016).
Activity calls are given as the source filed them. No cut-off for these calls is given here.

Tests used:
[1] = Growth inhibition of human MSTO-211H cells after 72 hrs by trypan blue assay; assay type: functional
Outline: (§1)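 Medium: HeLa in F-12 [HAM]; H460 and MSTO-211H in RPMI 1640 plus Hepes, pyruvate and glucose. All media contained 10% heat-inactivated FCS and antibiotics; 37°C, 5% CO2. 3–4 × 10^4 cells/well grew 24 h, then test agents were added at various concentrations for 72 h. Viability by trypan blue; GI50 = concentration giving 50% reduction in cell number vs control.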

[2] = Growth inhibition of human H460 cells after 72 hrs by trypan blue assay; assay type: functional; conditions: NCI-H460, 72 h; outline: as §1
[3] = Growth inhibition of human HeLa cells after 72 hrs by trypan blue assay; assay type: functional; outline: as §1
[4] = target: T1, DNA topoisomerase 1 (Homo sapiens) (UniProt P11387); test: Poison activity at human recombinant topoisomerase 1 assessed as enzyme-supercoiled pBR322 DNA cleavable complex at 500 uM after 60 mins by agarose gel electrophoresis
T1 sequence (whole entry): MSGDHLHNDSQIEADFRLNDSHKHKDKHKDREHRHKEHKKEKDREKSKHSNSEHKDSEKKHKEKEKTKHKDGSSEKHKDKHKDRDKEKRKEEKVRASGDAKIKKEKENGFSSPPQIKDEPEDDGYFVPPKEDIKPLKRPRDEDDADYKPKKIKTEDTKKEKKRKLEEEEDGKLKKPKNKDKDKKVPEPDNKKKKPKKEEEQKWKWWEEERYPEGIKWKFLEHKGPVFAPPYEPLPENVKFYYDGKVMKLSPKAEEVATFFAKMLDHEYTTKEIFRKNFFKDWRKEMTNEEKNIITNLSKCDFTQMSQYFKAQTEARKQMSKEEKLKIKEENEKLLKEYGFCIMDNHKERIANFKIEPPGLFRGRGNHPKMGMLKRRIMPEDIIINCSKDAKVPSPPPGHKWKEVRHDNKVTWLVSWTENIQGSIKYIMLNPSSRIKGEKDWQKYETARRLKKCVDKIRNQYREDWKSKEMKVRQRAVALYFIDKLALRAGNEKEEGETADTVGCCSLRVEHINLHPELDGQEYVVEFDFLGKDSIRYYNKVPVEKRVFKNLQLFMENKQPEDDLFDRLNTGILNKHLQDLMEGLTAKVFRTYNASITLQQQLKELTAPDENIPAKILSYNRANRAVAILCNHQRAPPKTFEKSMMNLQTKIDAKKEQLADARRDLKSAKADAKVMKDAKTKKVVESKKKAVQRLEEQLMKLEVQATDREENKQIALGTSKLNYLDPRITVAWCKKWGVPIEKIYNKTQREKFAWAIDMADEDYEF

[5] = Binding affinity to DNA (unknown origin) assessed as induction of negative LD signal at 260 nm at 1.2 x 10^-5 M by linear flow dichroism method; conditions: in the assay text read “380 to 520 nm” for “260 nm”
Outline: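 Linear flow dichroism: aqueous DNA solutions at 1.9 × 10^-3 M in ETN buffer (10 mM TRIS, 1 mM EDTA, pH 7.0, 0.01 M NaCl); spectra recorded at 25°C at [drug]/[DNA] ratios of 0 and 0.08.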

[6] = target: T1, DNA topoisomerase 1 (Homo sapiens); test: Inhibition of human recombinant topoisomerase 1 catalytic activity assessed as decrease in relaxation of supercoiled pBR322 DNA at 100 uM after 60 mins by agarose gel electrophoresis
Outline: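 Supercoiled pBR322 plasmid (0.25 µg) with 2U human recombinant topoisomerase I plus test compound, 60 min at 37 °C. Stopped with SDS stop buffer and proteinase K (50 µg/mL), a further 30 min at 37 °C. Run on 1% agarose; post-stained with ethidium bromide 1 µg/mL in TAE and imaged under UV.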

[7] = target: T1, DNA topoisomerase 1 (Homo sapiens); test: Poison activity at human recombinant topoisomerase 1 assessed as enzyme-supercoiled pBR322 DNA cleavable complex at 25 to 100 uM after 60 mins by agarose gel electrophoresis

Which GI50 [1] does the source give for `C=CC[C@@]12CCN[C@@H]1n1c3nc4ccc(O)c(CN(C)C)c4cc3c(=O)c3cccc2c31` here?
The GI50 was 29.1 µM.

And the GI50 [2]?
The GI50 was 26.2 µM.

And the GI50 [3]?
Its GI50 is 29.3 µM.

With `C=CC[C@@]12CCN[C@@H]1n1c3nc4ccc(OC)cc4cc3c(=O)c3cccc2c31` as the molecule, how does the Activity [4] read?
The Activity was “Active”.

What about the Activity [5] of the same molecule?
The Activity was “Active”.

What about the GI50 [1] of the same molecule?
The GI50 was 7.8 µM.

What about the GI50 [2] of the same molecule?
Its GI50 is 8.9 µM.

What about the inhibition [6] of the same molecule?
The inhibition was “Active”.

What about the GI50 [3] of the same molecule?
The GI50 was 14.8 µM.

For `CC(C)(C)OC(=O)N1CC[C@@]2(CCO)c3cccc4c(=O)c5cc6cc(O)ccc6nc5n(c34)[C@@H]12`, which GI50 [1] is on record?
The GI50 was 13.7 µM.

What about the GI50 [2] of the same molecule?
The GI50 was 26.8 µM.

What about the GI50 [3] of the same molecule?
The GI50 was 13 µM.

Which GI50 [1] does the source give for `C=CC[C@@]12CCN[C@@H]1n1c3nc4ccc(OC)cc4cc3c(=O)c3cc(OC)cc2c31` here?
Its GI50 is 13.5 µM.

And the GI50 [2]?
The GI50 was 18.6 µM.

What about the GI50 [3] of the same molecule?
The GI50 was 16.6 µM.

Which GI50 [1] does the source give for `C=CC[C@@]12CCN[C@@H]1n1c3nc4ccc(O)cc4cc3c(=O)c3cc(O)cc2c31` here?
The GI50 was 7 µM.

And the GI50 [2]?
Its GI50 is 4.8 µM.

And the GI50 [3]?
The GI50 was 15.3 µM.

With `C=CC[C@@]12CCN(C(=O)OC(C)(C)C)[C@@H]1n1c3nc4ccc(O)cc4cc3c(=O)c3cccc2c31` as the molecule, how does the GI50 [1] read?
The GI50 was 24.1 µM.

And the GI50 [2]?
Its GI50 is 32.7 µM.

And the GI50 [3]?
The GI50 was 30.5 µM.

Which results are given for `CN(C)Cc1c(O)ccc2nc3c(cc12)c(=O)c1cccc2c1n3[C@H]1N(C(=O)OC(C)(C)C)CC[C@@]21CCO`?
GI50 [1]: 20 µM; GI50 [2]: 16.4 µM; GI50 [3]: 13 µM

Which results are given for `COc1ccc2nc3c(cc2c1)c(=O)c1cccc2c1n3[C@H]1NCC[C@@]21CCO`?
Activity [5]: Active; GI50 [1]: 1.9 µM; GI50 [2]: 0.85 µM; Activity [7]: Active; inhibition [6]: Active; GI50 [3]: 1.4 µM

With `CC[C@@]1(O)C(=O)OCc2c1cc1n(c2=O)Cc2cc3ccccc3nc2-1` [CAMPTOTHECIN] as the molecule, how does the GI50 [1] read?
The GI50 was 0.0021 µM.

What about the GI50 [2] of the same molecule?
Its GI50 is 0.002 µM.

What about the GI50 [3] of the same molecule?
Its GI50 is 0.0054 µM.

For `C=CC[C@@]12CCN(C(=O)OC(C)(C)C)[C@@H]1n1c3nc4ccc(O)c(CN(C)C)c4cc3c(=O)c3cccc2c31`, which GI50 [1] is on record?
Its GI50 is 22.8 µM.

And the GI50 [2]?
The GI50 was 17.8 µM.

What about the GI50 [3] of the same molecule?
The GI50 was 35.2 µM.

Which GI50 [1] does the source give for `C=CC[C@@]12CCN[C@@H]1n1c3nc4ccccc4cc3c(=O)c3cc(OC)cc2c31` here?
The GI50 was 14.4 µM.

What about the GI50 [2] of the same molecule?
Its GI50 is 32.2 µM.

What about the GI50 [3] of the same molecule?
The GI50 was 30.7 µM.

Which results are given for `C=CC[C@@]12CCN[C@@H]1n1c3nc4ccccc4cc3c(=O)c3cccc2c31`?
GI50 [1]: 13 µM; GI50 [2]: 14.4 µM; GI50 [3]: 16.5 µM

What does the source list for `C=CC[C@@]12CCN[C@@H]1n1c3nc4ccc(O)cc4cc3c(=O)c3cccc2c31`?
GI50 [1]: 18.7 µM; GI50 [2]: > 50 µM; GI50 [3]: 19 µM

With `C=CC[C@@]12CCN(C)[C@@H]1n1c3nc4ccc(OC)cc4cc3c(=O)c3cc(OC)cc2c31` as the molecule, how does the GI50 [1] read?
Its GI50 is 34.2 µM.

What about the GI50 [2] of the same molecule?
The GI50 was 50 µM.

What about the GI50 [3] of the same molecule?
Its GI50 is 18.3 µM.
